Experimental data reported in ChEMBL document CHEMBL3745678, “Novel β-Carboline/Hydroxamic Acid Hybrids Targeting Both Histone Deacetylase and DNA Display High Anticancer Activity via Regulation of the p53 Signaling Pathway” (J Med Chem, 2015).
Calls of active or inactive are those of the source. The calls are words filed in the database; no cut-off is given here.

Key:
Mus musculus [1] = assay: Acute toxicity in ICR mouse assessed as death at 240 to 300 mg/kg, ip measured after 5 to 14 days; type: organism-based; settings: in vivo
Outline: (§1)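 Female ICR mice, single intraperitoneal injection at 585.9, 468.8, […], 300 or 240 mg/kg, or vehicle control, n = 10 per group. Deaths counted at 1 h, 4 h, daily on days 1-4 and over days 5-14. Eating, drinking, body weight and activity observed for 14 days, with survival (%) taken on day 14. LD50 calculated from mortality.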

HCT-116 [2] = assay: Induction of apoptosis in human HCT116 cells after 48 hrs by annexin V-FITC/propidium iodide staining-based flow cytometric analysis; type: functional, cell-based
Outline: (§2)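 HCT116 cells cultured overnight, then exposed in triplicate for 48 h to 0.1, 1.0 or 5.0 µM, SAHA 5.0 µM or vehicle. Stained with FITC-Annexin V/PI for 15 min at room temperature.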

[3] = target: T1, Histone deacetylase (Homo sapiens) (UniProt Q13547+O15379+Q9UBN7+Q92769+Q9UQL6+Q8WUI4+Q9BY41+Q96DB2+P56524+Q9UKV0+Q969S8); assay: Potency index, ratio of SAHA IC50 to compound IC50 for HDAC in human HeLa cell nuclear extract; type: cell-based
Outline: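 HDAC source was HeLa nuclear extract. Incubated with compound dilutions and Boc-Lys(Ac)-AMC substrate for 60 min at 37 °C, then lysine developer added for 30 min. Fluorescence read at ex 355/em 460 nm, activity expressed as % of control and IC50 fitted. Index = SAHA IC50 ÷ compound IC50.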

Mus musculus [4] = assay: Acute toxicity in ICR mouse assessed as death at 240 mg/kg, ip measured after 4 days; type: organism-based; settings: in vivo, 96 h; outline: as §1
[5] = target: T1, Histone deacetylase (Homo sapiens); assay: Inhibition of HDAC in human HCT116 cells assessed as increase in acetyl-alpha-tubulin expression after 48 hrs by immunoblotting analysis; type: cell-based; settings: HCT-116
Outline: (§3)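 HCT116 cells treated 48 h with compound, SAHA or vehicle. Lysates probed by immunoblot for acetyl-histone H3 and acetyl-α-tubulin, with β-actin as loading control. Relative levels by densitometric scanning; means ± SD of three experiments.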

[6] = Acute toxicity in ip dosed ICR mouse measured for 14 days; type: organism-based; settings: in vivo; outline: as §1
Mus musculus [7] = assay: Acute toxicity in ICR mouse assessed as death at 468.8 mg/kg, ip measured after 5 to 14 days; type: organism-based; settings: in vivo; outline: as §1
[8] = Acute toxicity in ICR mouse assessed as survival rate at 468.8 mg/kg, ip measured on day 14; type: organism-based; settings: in vivo; outline: as §1
HCT-116 [9] = assay: Antiproliferative activity against human HCT116 cells assessed as cell death at 5 uM after 48 hrs by MTT assay; type: functional, cell-based
Outline: (§4)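 HCT116 and rat IEC-18 cells incubated 48 h over a 0–5 µM range. Viability measured by MTT and expressed as % of control. GI50 taken from the inhibition curves; three independent experiments.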

Mus musculus [10] = assay: Acute toxicity in ICR mouse assessed as death at 240 to 300 mg/kg, ip measured after 3 days; type: organism-based; settings: in vivo, 72 h; outline: as §1
HCT-116 [11] = assay: Induction of caspase-3 cleavage in human HCT116 cells at 1 to 5 uM after 48 hrs by western blot analysis; type: functional, cell-based
Outline: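 HCT116 cells treated 48 h with or without compound. Western blots probed for Bax, Bcl-2, cleaved caspase-3 and PARP. Band intensities relative to β-actin by densitometry; means ± SD from three separate experiments.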

HCT-116 [12] = assay: Induction of apoptosis in human HCT116 cells at 1 uM after 48 hrs by annexin V-FITC/propidium iodide staining-based flow cytometric analysis; type: functional; outline: as §2
HCT-116 [13] = assay: Induction of apoptosis in human HCT116 cells at 5 uM after 48 hrs by annexin V-FITC/propidium iodide staining-based flow cytometric analysis; type: functional; outline: as §2
[14] = Acute toxicity in ICR mouse assessed as survival rate at 240 mg/kg, ip measured on day 14; type: organism-based; settings: in vivo; outline: as §1
Histone deacetylase = assay: Inhibition of HDAC in human HeLa cell nuclear extract using Boc-Lys (Ac)-AMC as substrate after 60 mins by fluorometric analysis; type: cell-based
[15] = Cytotoxicity against rat IEC-18 cells assessed as survival after 48 hrs by MTT assay; type: cell-based; outline: as §4
SW480 = assay: Antiproliferative activity against human SW480 cells assessed as cell viability after 48 hrs by MTT assay; type: functional, cell-based; settings: SW480, 48 h
[16] = target: T1, Histone deacetylase (Homo sapiens); assay: Inhibition of HDAC in human HCT116 cells assessed as increase in acetyl-histone H3 expression after 48 hrs by immunoblotting analysis; type: cell-based; settings: HCT-116; outline: as §3
[17] = Antitumor activity against human HCT116 cells xenografted in BALB/c mouse assessed as tumor weight at 90 mg/kg, po measured twice per week over 22 days (reference value: 1.38 +/- 0.13 g); type: functional, HCT-116
[18] = Antiproliferative activity against human SW620 cells assessed as cell viability after 48 hrs by MTT assay; type: functional, cell-based; settings: SW-620, 48 h
HCT-116 [19] = assay: Potency index, ratio of SAHA IC50 to compound IC50 for human HCT116 cells; type: functional
Outline: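 HCT116 cells seeded at 10^4 cells/ml and adhered overnight, then treated 48 h over a concentration series with 0.1% DMSO as control. MTT readout; IC50 derived from inhibition % = (1 − OD treated/OD control) × 100, three independent measurements. Index = SAHA IC50 ÷ compound IC50.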

## COc1ccc(-c2nc(NC(=O)NCCCC(=O)NO)cc3c2[nH]c2ccccc23)cc1
Mus musculus [1]
  Activity: Non-toxic
HCT-116 [2]
  Activity: Dose-dependent effect
[3]
  Ratio IC50: 2
Mus musculus [4]
  Activity: Non-toxic
[5]
  inhibition: Dose-dependent effect
[6]
  LD50 at 336 h: 472 mg/kg
Mus musculus [7]
  Activity: Non-toxic
[8]
  survival at 14 day: 50%
HCT-116 [9]
  Activity: Active
Mus musculus [10]
  Activity: Non-toxic
HCT-116 [11]
  Activity: Active
HCT-116 [12]
  Activity: 41.3%
HCT-116 [13]
  Activity: 73.9%
[14]
  survival at 14 day: 100%
Histone deacetylase
  IC50: 0.27 µM
[15]
  GI50 at 48 h: 5.46 µM
SW480
  IC50: 1160 nM
[16]
  inhibition: Dose-dependent effect
[17]
  Activity: 0.53 g
[18]
  IC50: 940 nM
HCT-116 [19]
  Ratio IC50: 7
